# Screening results as filed in PubChem BioAssay.
# PfM18AAP inh-1: blocks P. falciparum M18 aspartyl aminopeptidase | recombinant PfM18AAP, H-Glu-NHMec fluorogenic cleavage | inhibition, % at 7.35 µM | 290,000 tested, 1.2% active | AID 1822;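 active = inhibition above the campaign mean inhibition over all tested compounds plus 3 SD, cut at about 28% in these data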;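 note: 0% = plate median of test compound wells and 100% = 2 mM ZnCl2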
# CTSL1 counter-1: counter-screen for PFM18AAP inhibitors: inhibitors of F. hepatica cathepsin L1. recombinant F. hepatica cathepsin L1, Z-Leu-Arg-MCA fluorescence. inhibition, % at 5.96 µM. 300,000 tested, 0.49% active;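 active = inhibition above the mean of all tested compounds plus 3 SD, set per screening campaign, cut at about 17% in these data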;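 note: 0% = plate median of test compound wells and 100% = 1 µM Z-Phe-Ala-diazomethylketone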
# VIM-2 inh: inhibitors of Pseudomonas aeruginosa VIM-2 metallo-beta-lactamase. inhibition, % at 5.6 µM. 290,000 tested, 0.89% active. purified VIM-2, nitrocefin hydrolysis, epi-absorbance fluorescence;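 active = inhibition above the mean of all tested compounds plus 3 SD, cutoff set per screening run, cut at about 7.5% in these data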;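 note: red hydrolysis product quenches plate fluorescence so inhibitors raise well fluorescence; 0% = enzyme with DMSO and 100% = DMSO without enzyme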
# IMP-1 inh: inhibitors of Pseudomonas aeruginosa IMP-1 metallo-beta-lactamase. purified IMP-1, nitrocefin hydrolysis, epi-absorbance fluorescence. inhibition, % at 5.6 µM. 290,000 tested, 0.45% active;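 active = inhibition above the mean plus 3 SD of all compounds in the same screening run, cut at about 4.5% in these data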;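 note: 0% = IMP-1 with DMSO and 100% = DMSO wells lacking enzyme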
#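 system = purified recombinant IMP-1 beta-lactamase | amount = 0.2 nM IMP-1, as dispensed | medium = HEPES buffer pH 7.1 with ZnSO4 and Brij 35 | times = 25 °C, 15 min preincubation, 25 min reaction | detection = plate fluorescence quenching by hydrolysis product, ex 480/em 530 nm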
# PfM18AAP inh-2: PfM18AAP inhibition, confirmation; shares compounds with PfM18AAP inh-1; recombinant PfM18AAP, H-Glu-NHMec fluorogenic cleavage; inhibition, % at 7.35 µM; 2,400 tested, 28% active; AID 2170;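 active = mean inhibition over replicate wells above the hit cutoff set for the earlier primary screen, cut at about 29% in these data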;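 note: 0% = median of test compound wells and 100% = 2 mM ZnCl2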
# CTSL1 counter-2: counter-screen for PFM18AAP inhibitors: confirmation of human cathepsin L inhibitors; shares compounds with PfM18AAP inh-1; purified cathepsin L1, Z-Leu-Arg-MCA fluorescence; inhibition, % at 5.96 µM; 2,400 tested, under 10 active; AID 2178;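 active = average inhibition across replicates above the hit cutoff set in the earlier primary screen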;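 note: 0% = median of test compound wells and 100% = Z-Phe-Ala-diazomethylketone 1 µM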
# Target sequence (P07711 whole entry, looked up): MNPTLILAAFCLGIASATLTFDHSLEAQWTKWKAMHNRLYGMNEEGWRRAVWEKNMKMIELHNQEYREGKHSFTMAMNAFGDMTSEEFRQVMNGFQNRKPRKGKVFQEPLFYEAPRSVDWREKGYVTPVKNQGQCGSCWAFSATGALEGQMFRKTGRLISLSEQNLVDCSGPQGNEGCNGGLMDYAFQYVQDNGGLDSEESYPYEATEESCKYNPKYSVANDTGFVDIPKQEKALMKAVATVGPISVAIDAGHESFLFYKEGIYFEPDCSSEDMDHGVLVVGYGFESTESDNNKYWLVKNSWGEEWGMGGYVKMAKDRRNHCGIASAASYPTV
# * hit, by the source's call; x = no result given. In the library only some 2.7% were active in any assay of this set; here they are far more common.
SMILES,PfM18AAP inh-1,CTSL1 counter-1,VIM-2 inh,IMP-1 inh,PfM18AAP inh-2,CTSL1 counter-2
O=C(NNC(=O)c1ccc(Oc2cc(Cl)cc(Cl)c2)o1)c1ccccc1,-1,-4,-4,-5,x,x
CC(C)C(C(=O)Nc1ccccc1)N1C(=O)c2ccccc2C1=O (configuration not stated),9,6,-2,1,x,x
O=c1c2c([N+](=O)[O-])cc([N+](=O)[O-])cc2sn1Cc1ccccc1,79*,0,4,-2,72*,2
O=C(Nc1ccc(Br)cc1Cl)Nn1cnnc1,75*,-13,-4,-3,78*,0
O=C(Nn1cnnc1)c1ccccc1CCc1ccccc1,42*,1,-3,-5,35*,-1
O=C(NNc1ccc([N+](=O)[O-])cc1)c1ccccc1F,39*,x,-1,-2,16,9
CSCC[C@H](NC(=O)[C@H](Cc1ccccc1)n1c(=O)[nH]c2ccccc2c1=O)C(=O)N1CCC(C(=O)O)CC1,4,6,-2,-2,x,x
CCC(C(=O)NCCCN1CCCCCC1)n1nc(C)c2sc3ccccc3c2c1=O (configuration not stated),-9,0,-1,-6,x,x
C/C(=N\NS(=O)(=O)c1ccc(Br)cc1)c1ccncc1,53*,1,-2,-1,14,-5
O=C(Nc1ccc(NC(=O)c2cccc([N+](=O)[O-])c2)cc1)c1cccc([N+](=O)[O-])c1,-15,-6,-2,-4,x,x
CN(c1ccc(O)cc1)c1nc(-c2cccs2)cs1,39*,4,5,1,-5,1
CCN(C(=O)C(C)N1C(=O)/C(=C/c2ccco2)SC1=S)C1CCS(=O)(=O)C1 (configuration not stated),43*,5,-2,7.8*,-43,2
O=C1N=c2ccccc2=C1c1sc(Nc2cccc(O)c2)nc1O,-1,7,-3,-6,x,x
Cc1cccc(NC(=S)NC2CCCC2)n1,44*,-1,-4,-4,-3,7
COc1cc(/C=C2\SC(=S)N(NC(=O)c3ccc(O)cc3)C2=O)ccc1O,9,2,-7,-7,x,x
O=C(CNC(=O)c1ccco1)OCC(=O)c1ccc([N+](=O)[O-])cc1,40*,-3,-1,0,-4,0
COc1ccc2c(c1)Cc1sc(NC(=O)c3ccco3)nc1-2,11,2,-2,-2,x,x
O=C(COc1coc(CN2CCN(c3ccccc3)CC2)cc1=O)NC1CCCCC1,x,-1,x,x,x,x
Cc1nc(Cl)c(C(=O)NC(=O)Nc2cccc(C(F)(F)F)c2)c(C)c1[N+](=O)[O-],-2,2,3,-3,x,x
COc1ccc(Nc2nc(NN)nc(C)c2[N+](=O)[O-])cc1,52*,2,-6,-3,22,-1
Clc1nnc(N/N=C/c2ccccc2)c2ccccc12,17,-1,0,2,x,x
N#C/C(=C\c1ccc(O)c(O)c1)S(=O)(=O)c1ccccc1,51*,6,-5,-4,24,5
COc1ccc(CCNc2nc3ccccc3n3cnnc23)cc1OC,3,0,-2,-3,x,x
NC(=O)c1ccc(N2CCN(c3ccc(O)cc3)CC2)c([N+](=O)[O-])c1,50*,-1,7,-2,6,2
Cn1cc(C(=O)N2CCCC(Nc3ccc(F)cc3)C2)c2ccccc21 (configuration not stated),-1,-7,2,-1,x,x
SMILES,PfM18AAP inh-1,CTSL1 counter-1,VIM-2 inh,IMP-1 inh,PfM18AAP inh-2,CTSL1 counter-2
Cc1ccccc1C(=O)c1cccn1CC(=O)NCc1cccc(Cl)c1,-15,0,-1,-2,x,x
CC(=O)NS(=O)(=O)c1cccnc1Nc1ccc(Cl)cc1,-2,0,-4,-5,x,x
O=C(Nc1cccc(-c2nnc(-c3ccco3)o2)c1)c1ccccc1,-6,1,-5,-4,x,x
O=C(NNC(=O)c1cc(Cl)ccc1O)c1cccs1,35*,1,-2,1,-5,-3
O=C(COC(=O)c1ccccc1O)Nc1cc([N+](=O)[O-])ccc1Cl,2,-6,-3,-3,x,x
O=C1OC(Nc2ccc3c(c2)OCO3)c2ccccc21 (configuration not stated),45*,0,-1,-5,22,4
NC(=O)C(=CNc1nc(-c2ccc(Cl)c(Cl)c2)cs1)C(N)=O,69*,x,3,-1,53*,-2
CC(C)C1NC(C(=O)O)Cc2c1[nH]c1ccccc21 (configuration not stated),37*,-2,0,0,29*,-1
COc1cccc(NC(=O)Cn2c(=O)n(CC3CCCO3)c(=O)c3ccccc32)c1 (configuration not stated),5,6,0,-3,x,x
CCOc1cc(/C=C2\SC(N)=NC2=O)ccc1O,38*,9,-2,-3,-16,0
COc1ccccc1CN1C(=NC(=O)C2CCCCC2)SC2CS(=O)(=O)CC21 (configuration not stated),-7,-2,0,-2,x,x
COCCn1c(=S)[nH]c2ccc(N(C)C)cc2c1=O,40*,2,-1,0,-3,2
Cc1cc(C)n(-c2cc(O)c(-n3nc(C)cc3C)cc2O)n1,46*,-1,-1,-4,24,5
COc1cc(-c2cc(OC)c3c(C)oc(C)c3c(=O)c2)ccc1O,21,1,0,-2,x,x
COc1ccc2cc(CN(Cc3ccco3)Cc3nnnn3C3CCCCC3)c(=O)[nH]c2c1,35*,5,-1,-1,-37,-4
O=C(N/C(=C\c1cccs1)C(=O)N1CCOCC1)c1cccs1,5,2,0,-2,x,x
CCCCn1c(NCc2ccccc2O)nc2ccccc21,1,-4,-4,-1,x,x
CN(C)c1ccc(C(CNS(=O)(=O)c2ccc3ccccc3c2)N2CCOCC2)cc1 (configuration not stated),x,0,x,x,x,x
COc1ccc(NC(=S)Nn2cnnc2)c(OC)c1,72*,x,-4,-5,80*,-3
COc1ccc(C(=O)Nc2ccc(Cl)cc2C(=O)NCc2ccco2)cc1,-5,0,-1,-2,x,x
O=C1C(C2=NC(c3ccccn3)C3C(=O)N(c4ccccc4)C(=O)C23)=C(O)c2ccccc21 (configuration not stated),71*,0,-4,-3,-30,2
COc1cccc(/C=N/NC(=O)N/N=C/c2cccc(OC)c2O)c1O,33*,6,-3,-3,2,-4
CCC(C)NC(=O)CSC1=Nc2ccccc2C2=NC(CC(=O)NCc3ccccc3)C(=O)N12 (configuration not stated),1,-1,-3,-4,x,x
O=C(NNc1nc2ccccc2s1)c1ccc(F)cc1,32*,-2,-5,-4,2,0
CC1Cc2ccccc2N1C(=O)CN1C(=O)NC(C)(CCc2ccccc2)C1=O (configuration not stated),-18,4,1,-1,x,x
COC(=O)c1cc(S(=O)(=O)N2CCCCCC2)cn1C,1,-1,-1,-1,x,x
O=c1c2cc(N3CCOCC3)ccc2[nH]c(=S)n1Cc1ccccn1,44*,-3,2,0,-3,-2
